Test results: ChEMBL document CHEMBL3813621, “Structure-Activity Relationship Studies of Isomeric 2,4-Diaminoquinazolines on β-Amyloid Aggregation Kinetics” (ACS Med Chem Lett, 2016)
Active and inactive are the calls of the source. The calls are words filed in the database; no cut-off is given here.

Tests used:
[1] = molecular target: T1, Amyloid-beta precursor protein (Homo sapiens, UniProt P05067); experiment: Inhibition of self-induced amyloid beta 40 (unknown origin) aggregation measured for 24 hrs by thioflavin T-based fluorescence spectroscopic analysis
T1 sequence (P05067 whole entry): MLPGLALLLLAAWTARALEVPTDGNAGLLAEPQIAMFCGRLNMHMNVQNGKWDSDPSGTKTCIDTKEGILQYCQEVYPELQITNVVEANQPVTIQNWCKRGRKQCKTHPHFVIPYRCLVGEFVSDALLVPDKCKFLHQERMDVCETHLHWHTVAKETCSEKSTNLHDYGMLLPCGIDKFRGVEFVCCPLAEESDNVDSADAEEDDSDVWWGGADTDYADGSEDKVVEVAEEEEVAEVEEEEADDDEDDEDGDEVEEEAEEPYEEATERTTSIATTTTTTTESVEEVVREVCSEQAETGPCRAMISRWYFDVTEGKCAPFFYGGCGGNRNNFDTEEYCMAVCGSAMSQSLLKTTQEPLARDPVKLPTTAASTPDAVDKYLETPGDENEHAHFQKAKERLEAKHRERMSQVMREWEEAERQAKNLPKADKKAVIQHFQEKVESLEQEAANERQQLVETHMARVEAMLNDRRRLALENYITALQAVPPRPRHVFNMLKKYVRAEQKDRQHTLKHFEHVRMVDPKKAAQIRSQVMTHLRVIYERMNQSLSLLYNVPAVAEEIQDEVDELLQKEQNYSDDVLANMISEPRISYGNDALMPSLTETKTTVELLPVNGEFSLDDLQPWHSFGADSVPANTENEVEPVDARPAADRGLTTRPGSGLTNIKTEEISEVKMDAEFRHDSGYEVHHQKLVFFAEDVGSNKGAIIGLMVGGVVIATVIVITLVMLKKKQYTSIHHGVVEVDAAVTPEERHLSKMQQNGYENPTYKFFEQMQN

[2] = molecular target: T1, Amyloid-beta precursor protein; experiment: Inhibition of self-induced amyloid beta 42 (unknown origin) aggregation measured for 24 hrs by thioflavin T-based fluorescence spectroscopic analysis
[3] = molecular target: T1, Amyloid-beta precursor protein; experiment: Inhibition of nucleation-dependent amyloid beta 40 (unknown origin) aggregation at 1 to 25 uM measured for 24 hrs by thioflavin T-based fluorescence spectroscopic analysis
Outline: (§1)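 Aβ peptide at 5 μM incubated with test compound (1, 5 or 25 μM) in phosphate buffer pH 7.4 at 37 °C for 24 h; aggregation monitored by ThT fluorescence (excitation 440 nm, emission 490 nm). IC50 calculated from ThT signal; mean of triplicate readings from three independent experiments.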

[4] = molecular target: T1, Amyloid-beta precursor protein; experiment: Inhibition of amyloid beta 42 (unknown origin) aggregation assessed as time at which fluorescence intensity reaches the midpoint between pre and post aggregation baseline growth phase at 25 uM measured for 24 hrs by thioflavin T-based fluorescence spectroscopic analysis
Outline: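 Aβ42 at 5 μM with compound at 25 μM in phosphate buffer pH 7.4, 37 °C, followed 24 h by ThT fluorescence (ex 440/em 490 nm). t50 taken as the time at which fluorescence reaches the midpoint between pre- and postaggregation baselines of the growth phase. Three independent experiments in triplicate.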

[5] = molecular target: T1, Amyloid-beta precursor protein; experiment: Induction of self-induced amyloid beta 40 (unknown origin) aggregation measured for 24 hrs by thioflavin T-based fluorescence spectroscopic analysis; outline: as §1
[6] = molecular target: T1, Amyloid-beta precursor protein; experiment: Induction of self-induced amyloid beta 42 (unknown origin) aggregation measured for 24 hrs by thioflavin T-based fluorescence spectroscopic analysis; outline: as §1
[7] = molecular target: T1, Amyloid-beta precursor protein; experiment: Inhibition of amyloid beta 40 (unknown origin) aggregation at 25 uM after 24 hrs by transmission electron microscopy
Outline: (§2)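 Aβ40 or Aβ42 at 25 μM, alone or with 25 μM compound, incubated 24 h at 37 °C in phosphate buffer pH 7.4; fibril and aggregate morphology then imaged by transmission electron microscopy.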

[8] = molecular target: T1, Amyloid-beta precursor protein; experiment: Inhibition of amyloid beta 42 (unknown origin) aggregation at 25 uM after 24 hrs by transmission electron microscopy; outline: as §2
[9] = molecular target: T1, Amyloid-beta precursor protein; experiment: Potency index, ratio of curcumin IC50 for amyloid beta 42 (unknown origin) aggregation to compound IC50 for amyloid beta 42 (unknown origin) aggregation
[10] = molecular target: T1, Amyloid-beta precursor protein; experiment: Potency index, ratio of curcumin IC50 for amyloid beta 40 (unknown origin) aggregation to compound IC50 for amyloid beta 40 (unknown origin) aggregation

SMILES | IC50 [1] | IC50 ([2]; read-out: IC50) | further results
Nc1nc(NCc2cccc(Br)c2)c2ccccc2n1 | 0.58 µM | 22.3 µM | inhibition [3]: Active; TIME [4]: 2.6 h
Nc1nc(NCc2cccc(Cl)c2)c2ccccc2n1 | 1.9 µM | > 25 µM | –
Nc1nc(NCc2ccccc2)c2ccccc2n1 | 4.8 µM | > 25 µM | –
Cc1cccc(CNc2nc(N)nc3ccccc23)c1 | 3.6 µM | > 25 µM | –
Nc1nc(N)c2ccccc2n1 | – | – | Activity [5]: Active; Activity [6]: Active
COc1cccc(CNc2nc(N)c3ccccc3n2)c1 | > 25 µM | > 25 µM | –
Nc1nc(NCc2ccc(F)cc2)c2ccccc2n1 | 3.1 µM | > 25 µM | –
Nc1nc(NCCc2ccccc2)c2ccccc2n1 | 7.8 µM | > 25 µM | –
O=S(=O)(O)c1cc(S(=O)(=O)O)c2c(/N=N/c3ccccc3)c(O)ccc2c1 [ORANGE G SODIUM] | 3 µM | 8.7 µM | –
Nc1nc(NCc2ccc(C(F)(F)F)cc2)c2ccccc2n1 | 1.9 µM | > 25 µM | –
Nc1nc(NCc2ccc(F)cc2)nc2ccccc12 | > 25 µM | > 25 µM | –
CC(C)Nc1nc(N)nc2ccccc12 | 10.2 µM | – | IC50 [2]: Not Active
Cc1ccc(CNc2nc(N)c3ccccc3n2)cc1 | 13.1 µM | 22.5 µM | –
Nc1nc(NCc2cccc(Br)c2)nc2ccccc12 | 1.5 µM | 2.7 µM | inhibition [1]: Dose-dependent effect; inhibition [2]: Dose-dependent effect; TIME [4]: 6 h
CC(C)Nc1nc(N)c2ccccc2n1 | > 25 µM | > 25 µM | –
CCCNc1nc(N)c2ccccc2n1 | > 25 µM | > 25 µM | –
Nc1nc(NCc2cccc(C(F)(F)F)c2)nc2ccccc12 | 12.5 µM | 13.8 µM | –
Nc1nc(NCc2cccc(F)c2)nc2ccccc12 | 11.3 µM | 14.7 µM | –

SMILES | IC50 [1] | IC50 ([2]; read-out: IC50) | further results
Nc1nc(NCc2cccc(Cl)c2)nc2ccccc12 | 5.9 µM | 13.4 µM | –
Nc1nc(NCc2cccc(C(F)(F)F)c2)c2ccccc2n1 | 3.5 µM | 21 µM | –
Nc1nc(NCc2ccc(Br)cc2)nc2ccccc12 | 1.7 µM | 1.7 µM | inhibition [1]: Dose-dependent effect; inhibition [2]: Dose-dependent effect; inhibition [4]: Active; inhibition [7]: Active; inhibition [8]: Active; Ratio IC50 [9]: 1.8
Nc1nc(NCc2ccc(Cl)cc2)c2ccccc2n1 | 0.62 µM | > 25 µM | Ratio IC50 [10]: 2.4
Nc1nc(NCc2ccc(Br)cc2)c2ccccc2n1 | 0.08 µM | 14.8 µM | inhibition [3]: Active; TIME [4]: 3.5 h; inhibition [7]: Active; inhibition [8]: Active; Ratio IC50 [10]: 18
COc1ccc(CNc2nc(N)nc3ccccc23)cc1 | 1.1 µM | > 25 µM | –
Nc1nc(NCCc2ccccc2)nc2ccccc12 | 14.9 µM | > 25 µM | –
Cc1ccc(CNc2nc(N)nc3ccccc23)cc1 | 3.9 µM | > 25 µM | –
Nc1nc(NCc2ccc(C(F)(F)F)cc2)nc2ccccc12 | 2.3 µM | 5.3 µM | –
Nc1nc(NCC2CCCCC2)nc2ccccc12 | > 25 µM | > 25 µM | –
Nc1nc(NCc2ccc(Cl)cc2)nc2ccccc12 | 0.93 µM | 8.1 µM | –
Nc1nc(NCC2CCCCC2)c2ccccc2n1 | 13.6 µM | > 25 µM | –
COc1cccc(CNc2nc(N)nc3ccccc23)c1 | 20.6 µM | – | IC50 [2]: Not Active
COc1ccc(CNc2nc(N)c3ccccc3n2)cc1 | 6.8 µM | > 25 µM | –
Nc1nc(NCc2ccccc2)nc2ccccc12 | 2.2 µM | 8.4 µM | –
Nc1nc(NCc2cccc(F)c2)c2ccccc2n1 | 2.8 µM | > 25 µM | –
Cc1cccc(CNc2nc(N)c3ccccc3n2)c1 | > 25 µM | > 25 µM | –
CCCNc1nc(N)nc2ccccc12 | 14.9 µM | – | IC50 [2]: Not Active
